FN deposit inh = fibronectin deposition inhibition. AH1F fibroblasts, Alexa488-fibronectin deposition fluorescence, overnight. inhibition, % at 12.6 µM. 350,000 tested, 0.086% active. AID 743247;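 active means mean inhibition across replicates of 30% or more, regardless of how many single replicates reach that level; inconclusive means mean under 30% yet at least half of replicates reach 30%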
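Assay system: AH1F fibroblast monolayer, labelled fibronectin deposition. Amount: 10000 cells per well. Also added: labelled fibronectin 24 nM. Compound: single-point pinned compound. Incubation: cell attachment 1 h, compound and FN exposure overnight. Detection: fluorescence after three HBSS washes, excitation 485 nm, emission 525 nm. Read-out: inhibition of fibronectin deposition signal.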
ARNT-TACC3 inh = disruptors of human ARNT/TACC3 interaction; inhibition, % at 9.99 µM; AID 623870; AlphaScreen His-ARNT PAS-B/GST-TACC3 binding, luminescence; TACC3 fragment carries E629A point mutation; 390,000 tested, 0.66% active;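 active means mean inhibition of replicates at least 50% and at least half of replicates each reaching 50%; inconclusive means half or more replicates reach 50% but mean below 50%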
ERp5 inh = blocks human ERp5 reductase activity on insulin; Q15084; ERp5 insulin aggregation, absorbance 650 nm, 90 min; inhibition, % at 9.99 µM; 350,000 tested, 0.05% active; AID 651711;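 active means mean replicate inhibition above about 25%, with every replicate also reaching it, limit read from the data, passing the limit was not always enough; inconclusive means only one of those two criteria met; inactive means neither criterion met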
PDI turbidity = PDI (human) enzyme inhibition. PDI insulin aggregation turbidity, A650, 90 min. inhibition, % at 10 µM. AID 588391. 350,000 tested, 0.052% active. P07237;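 active means mean inhibition across replicates of 30% or more, whatever share of single replicates reach that level; inconclusive means mean inhibition below 30% while every single replicate reaches 30%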
Target sequence (P07237 whole entry, looked up): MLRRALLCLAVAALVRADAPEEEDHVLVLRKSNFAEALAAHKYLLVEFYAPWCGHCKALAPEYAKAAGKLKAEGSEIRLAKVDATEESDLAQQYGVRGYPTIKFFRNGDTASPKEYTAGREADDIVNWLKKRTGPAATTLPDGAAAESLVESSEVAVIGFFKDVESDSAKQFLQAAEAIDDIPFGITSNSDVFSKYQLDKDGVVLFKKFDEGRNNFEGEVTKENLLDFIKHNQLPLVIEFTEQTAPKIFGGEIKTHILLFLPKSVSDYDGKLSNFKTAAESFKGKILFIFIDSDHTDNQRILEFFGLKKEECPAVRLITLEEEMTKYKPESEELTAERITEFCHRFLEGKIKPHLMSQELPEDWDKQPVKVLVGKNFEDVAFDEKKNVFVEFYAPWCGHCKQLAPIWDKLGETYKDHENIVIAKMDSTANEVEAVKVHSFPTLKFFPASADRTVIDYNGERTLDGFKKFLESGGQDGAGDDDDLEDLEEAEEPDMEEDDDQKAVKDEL
MLL AF4-AF9 inh = blocks AF4 peptide binding to human AF9; P42568; AlphaScreen, biotin-AF4 peptide binding to FLAG-AF9; inhibition, % at 10 µM; 350,000 tested, 0.47% active;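 active means every replicate reaching a set inhibition limit, whatever the replicate mean, cut at about 25% in these data; inconclusive means mean inhibition reaches that limit but some replicates miss it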
FGF22 binding = shifts melting point of recombinant human FGF22. 340,000 tested, 1.5% active. activity (Tm shift, normalised), % at 9.99 µM. recombinant FGF22 thermal shift, SYPRO orange fluorescence; percent of sucrose octasulfate shift, DMSO zero;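 active means mean Tm shift, scaled 0 neutral to 100 positive control, at about 1.3% or above, every replicate too, limit read from the data; inconclusive means no clear call, values can overlap the other calls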
Target sequence (Q9HCT0 whole entry, looked up): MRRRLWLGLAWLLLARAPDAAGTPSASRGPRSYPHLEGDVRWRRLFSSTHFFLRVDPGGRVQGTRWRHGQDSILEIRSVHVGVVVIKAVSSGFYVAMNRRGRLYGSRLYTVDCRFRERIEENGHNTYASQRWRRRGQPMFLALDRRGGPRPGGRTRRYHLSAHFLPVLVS
Hits are given with their value; . = inactive; ? = inconclusive; / = no result given. Most compounds without a hit are left out; they make up all but 2.1% or so of the library.

SMILES | FN deposit inh | ARNT-TACC3 inh | ERp5 inh | PDI turbidity | MLL AF4-AF9 inh | FGF22 binding
COc1ccccc1NC(=O)CSC1=NC(=O)C(NC(C)=O)C(=O)N1 (centres undefined) | / | . | / | . | / | /
CC(C)(C)N1NC2(CCCCC2)NC1=S | . | . | . | . | . | 43.1
O=C(Nc1ccccc1)N1C[C@@H]2N[C@H](C1)C2c1ccc(-c2ccccc2)cc1 (some centres undefined) | . | / | . | / | . | /
Nc1ccc(Cl)cc1C(=O)c1ccc[nH]1 | . | / | . | . | . | 44
CC(C)CC(=O)NC(=S)Nc1cccc(NC(=O)c2ccccc2Cl)c1 | . | . | / | . | / | /
CC(C)NC(=O)Nc1ccc2c(c1)C(=O)N([C@@H](C)CO)C[C@@H](C)[C@H](CN(C)C(=O)C1CCCCC1)OCCCC[C@H](C)O2 | . | 46 | . | / | . | /
Cc1ccc(S(=O)(=O)N2CCOCC2)cc1C(=O)Nc1nc(-c2ccccn2)cs1 | . | 75 | . | . | . | .
CC(=O)N1[C@@H](CO)[C@H](c2ccc(-c3cccc(F)c3)cc2)[C@@H]1CNC(=O)C1CC1 | . | . | / | / | / | /
CC(C)NC(=O)N(C)C[C@@H]1Oc2ccc(NC(=O)Nc3ccccc3)cc2C(=O)N([C@@H](C)CO)C[C@H]1C | / | . | . | / | . | .
O=C1NCCOCn2nncc2CC[C@H]1Cc1ccccc1 | . | / | / | / | / | /
CC(=O)Nc1ccc(NC(=O)/C=C/c2ccccc2)cc1 | . | . | . | . | . | .
Cc1cc(C)nc(SCCn2c(N3CC(C)OC(C)C3)nc3c2c(=O)n(C)c(=O)n3C)n1 (centres undefined) | . | . | . | . | . | 44.2
CCCNC(=O)N(C)C[C@@H]1Oc2cc(-c3ccccc3F)ccc2S(=O)(=O)N([C@@H](C)CO)C[C@@H]1C | . | . | . | / | . | .
CCC1(c2ccc(F)cc2)NC(=O)N(CC(=O)Nc2ccc(S(N)(=O)=O)cc2)C1=O (centres undefined) | / | . | . | . | . | .
CC(C)C(=O)Nc1ccc(-c2nc3ccccc3c(=O)o2)cc1 | / | 16 | . | . | . | .
COc1ccc(-c2ccc3c(c2)[C@@H]2[C@@H](CCN2Cc2ccccc2F)[C@H](CO)N3)cc1 | . | / | . | / | 26 | /
Nc1nc(NC(=O)CCCC(=O)O)nn1-c1ccccc1 | / | . | / | . | / | /
CC(=O)Nc1cccn(Cc2c(Cl)cccc2Cl)c1=O | . | . | . | . | . | 43
CC(=O)C1=C(c2ccc(Br)cc2)C(=O)c2ccccc2C1=O | 39 | . | / | . | / | /
C[C@@H]1CCCCO[C@H](CN(C)S(=O)(=O)c2ccccc2)[C@H](C)CN([C@@H](C)CO)C(=O)c2cc(NS(=O)(=O)c3ccccc3)ccc2O1 | . | . | . | / | . | .
COc1ccc(-c2cc(=O)n(-c3nc4ccccc4[nH]3)[nH]2)cc1 | / | 47 | / | . | / | /
Cc1[nH][nH]c(=O)c1C(c1ccc(-c2ccc(Cl)c(C(=O)O)c2)o1)c1c(C)[nH][nH]c1=O | . | . | . | . | . | /
CN(C)c1ccc(NC(=O)Nc2nc(C(N)C3CCCCC3)cs2)cc1 (centres undefined) | . | / | . | . | 57 | .
CCC(C(=O)Nc1cccc(C(=O)O)c1C)c1ccccc1 (centres undefined) | . | / | . | . | . | 43
CC(C)NC(=O)N(C)C[C@H]1Oc2ccc(NS(=O)(=O)c3cn(C)cn3)cc2C(=O)N([C@@H](C)CO)C[C@H]1C | . | . | . | / | . | .
SMILES | FN deposit inh | ARNT-TACC3 inh | ERp5 inh | PDI turbidity | MLL AF4-AF9 inh | FGF22 binding
CC(=O)Nc1cccc2c1O[C@@H](CN(C)C(C)=O)[C@H](C)CN(C)C2=O | . | / | / | / | / | /
CN1CCN(C(=O)[C@@H]2[C@@H](CO)[C@@H]3Cn4c(ccc(-c5cncnc5)c4=O)[C@@H]3N2CC2CCCC2)CC1 | / | . | . | / | . | .
C[C@@H](CO)NC(=O)c1nc[nH]c1C(=O)N[C@H](C)c1ccccc1 | . | / | . | . | . | 43
CCC(=O)Nc1ccc2c(c1)C(=O)N(C)C[C@H](OC)[C@H](C)CN(C(=O)CC)[C@H](C)CO2 | . | . | . | / | . | .
CCn1nc2cc(C(=O)NCCc3cccs3)ccc2c1OC | . | . | . | . | 26 | .
CC(C)[C@H](C)NC(=O)N(C)C[C@@H]1OCc2ccccc2-c2c(n(C)c3ccccc23)C(=O)N([C@H](C)CO)C[C@H]1C | . | . | . | / | . | .
COC1(OC)N=C(N)C2(C#N)C(c3cccc(Oc4ccccc4)c3)C12C#N (centres undefined) | / | . | / | . | / | /
CC=Cc1ccc2n(c1=O)C[C@H]1[C@H](CO)[C@@H](C(=O)NCC)[C@@H]2N1Cc1nccs1 (mixture of isomers) | / | . | . | / | . | .
C[C@@H]1CN([C@H](C)CO)C(=O)c2cc(Br)cnc2O[C@H]1CN(C)CC1CCCC1 | / | . | . | / | . | .
CO[C@H]1CN(C)C(=O)c2ccc(NC(=O)Nc3cccc(F)c3)cc2OC[C@H](C)N(C)C[C@@H]1C | . | / | . | / | . | .
CC1(C)C=C2C(=NN(c3ccccc3)C(N)=C2C#N)CO1 | . | 46 | . | . | . | .
CC1=CC(=O)C=CC1=Nc1ccc(N(C)C)cc1 | . | / | . | / | 91 | .
Cc1nn(C)c(C)c1CNC(=O)Nc1cccc(Cl)c1 | . | . | . | . | . | 43
COCC#Cc1cnc2c(c1)C(=O)N([C@H](C)CO)C[C@@H](C)[C@H](CN(C)C(=O)NC1CCCC1)O2 | . | . | 59.3 | / | . | .
O=C(Nc1cccc(Cl)c1)N1C[C@@H]2[C@H](c3ccccc31)[C@H](CO)N2Cc1ccccc1Cl | / | . | . | / | . | .
C[C@@H]1CCCCO[C@@H](CN(C)Cc2ccc3c(c2)OCO3)[C@H](C)CN([C@H](C)CO)C(=O)c2cc(NS(=O)(=O)c3ccc(Cl)cc3)ccc2O1 | . | . | . | / | . | /
COc1ccc(C(=O)N/C(=C\c2cccc([N+](=O)[O-])c2)C(=O)Nc2cccc(C(=O)O)c2)cc1 | . | . | . | . | . | 43
C[C@@H]1CN([C@@H](C)CO)C(=O)c2cc(NC(=O)C3CCCCC3)ccc2O[C@@H](C)CCCCO[C@H]1CN(C)C(=O)c1ccccc1 | / | . | . | / | . | 28.8
Cc1cc(C)n2nc(SCC(=O)N3CCC(C(=O)O)CC3)nc2n1 | . | . | . | . | . | 44
Cn1c(SCC(=O)N/N=C/c2ccco2)nc2ccccc21 | . | . | . | . | . | 43
CCc1ccc(S(=O)(=O)Nc2cccc(-c3ccc4nncn4n3)c2)s1 | . | . | . | . | . | 43.2
S=C(Nc1ccc(Cl)c(Cl)c1)N1CCN(c2ccccn2)CC1 | . | . | . | . | . | .
CC(=O)c1ccc(N2CCN(C(=S)Nc3ccc(Oc4ccccc4)cc3)CC2)cc1 | . | . | . | . | . | 16
Cc1cccc(NC(=O)c2cccc(N3C(=O)CCC3=O)c2)c1 | . | . | . | . | . | .
Cc1cc(C)n2nc(SC(C)C(=O)N3CC(C)OC(C)C3)nc2n1 (centres undefined) | . | . | . | . | . | 43
